Laboratory results as given in ChEMBL document CHEMBL1122329, “Synthesis and antianxiety activity of (omega-piperazinylalkoxy)indan derivatives” (J Med Chem, 1983).

What was measured:
Mus musculus [1] = assay: Anti-morphine activity against the morphine-induced Straub's tail reaction in mice on peroral administration; type: functional; conditions: po
Outline: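 Mice, six per group, dosed orally with test compound 1 h before morphine (20 mg/kg ip); Straub's tail reaction scored as index of morphine CNS stimulation.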

Mus musculus [2] = assay: Cataleptogenic action in mice on peroral administration; type: functional; conditions: po
Outline: (§1)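 Six mice per group were dosed orally 1 h before testing. Forepaws were placed on a horizontal steel bar to force an abnormal posture. Holding the posture over 30 s counted as catalepsy. ED50 was the dose giving catalepsy in 50% of animals, with 95% confidence limits.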

Mus musculus [3] = assay: Antifighting potency against the foot shock induced fighting behavior in mice on peroral administration; type: functional; conditions: po
Mus musculus [4] = assay: Evaluated for muscle-relaxant action in mice on peroral administration; type: functional; conditions: po
Outline: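 Traction test: mice, eight per group, dosed orally; 1 h later forepaws placed on horizontal wire bar 30 cm high; failure to bring hind feet onto wire within 5 s counted as muscle relaxation.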

Mus musculus [5] = assay: Evaluated for hypothermic activity in mice at 30 mg/kg on peroral administration; type: functional; conditions: route oral
Outline: (§2)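 Six mice per group were dosed orally 1 h before testing. Rectal temperature was read with an electronic thermometer. Results are given as degrees of hypothermia (Δt °C) versus an untreated group.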

Rattus norvegicus [6] = assay: Evaluated for neuroleptic-like property using anti-methamphetamine test in rats on peroral administration; type: functional; conditions: po
Outline: (§3)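 Groups of six rats were dosed orally, then given methamphetamine 5 mg/kg ip 1 h later. Stereotypy was scored 0–4: sleep/eyes closed 0, motionless/eyes open 1, moving around cage 2, sniffing 3, continuous licking or gnawing 4. ED50 was the dose halving mean score versus controls, with 95% confidence limits.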

Mus musculus [7] = assay: Anti-morphine activity against the morphine-induced Straub''s tail reaction in mice expressed as % inhibition at 25 mg/kg peroral administration; type: functional; conditions: route oral
Outline: (§4)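 Six mice per group received test compounds orally 1 h before morphine (20 mg/kg ip). Straub's tail reaction was scored as the index of morphine's CNS stimulant action.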

Mus musculus [8] = assay: Anti-fighting potency against foot shock induced fighting behavior in mice expressed as % inhibition at 25 mg/kg peroral administration; type: functional; conditions: route oral
Rattus norvegicus [9] = assay: Evaluated for neuroleptic-like property using open-field test in rats(increase in ambulation at 3 to 20 mg/kg) on peroral administration; value may range from 8.4 to 17.0; type: functional; conditions: dose mg/kg 3-20, route oral
[10] = Toxicity on peroral administration to mice; type: organism-based; conditions: mouse, in vivo, po
Outline: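 Oral dosing to mice, eight per group; LD50 calculated by Litchfield-Wilcoxon method.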

[11] = Ratio of the muscle relaxant action to antifighting effect; type: functional
Outline: (§5)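 Muscle relaxation was measured by traction test in mice (eight per group), 1 h after oral dosing. Forepaws were placed on a horizontal wire bar 30 cm high. Failure to bring the hind feet onto the wire within 5 s counted as relaxation. This action was set in ratio with the antifighting effect.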

Mus musculus [12] = assay: Cataleptogenic action in mice on peroral administration; value may range from 30 to 71; type: functional; conditions: po; outline: as §1
Mus musculus [13] = assay: Anti-morphine activity against morphine-induced Straub''s tail reaction in mice expressed as % inhibition at 25 mg/kg peroral administration; type: functional; conditions: route oral; outline: as §4
Mus musculus [14] = assay: Evaluated for hypothermic activity in mice at 30 mg/kgo n peroral administration; type: functional; conditions: dose 30 mg/kg; route oral; outline: as §2
Rattus norvegicus [15] = assay: Evaluated for neuroleptic-like property using open-field test in rats(increase in ambulation at 3 to 20 mg/kg on peroral administration; value may range from 11.9 to 23.1; type: functional; conditions: dose mg/kg 3-20, route oral
[16] = Ratio of muscle relaxant action to antifighting effect; type: functional; outline: as §5
Rattus norvegicus [17] = assay: Evaluated for neuroleptic-like property using open-field test in rats(increase in ambulation at 3 to 20 mg/kg on peroral administration; type: functional; conditions: dose mg/kg 3-20, route oral
Rattus norvegicus [18] = assay: Evaluated for neuroleptic-like property using open-field test in rats(increase in ambulation at 3 to 20 mg/kg on peroral administration; value may range from 7.3 to 13.9; type: functional; conditions: dose mg/kg 3-20, route oral
Mus musculus [19] = assay: Cataleptogenic action in mice on peroral administration; value ranges from 26-93; type: functional; conditions: po; outline: as §1
Rattus norvegicus [20] = assay: Evaluated for neuroleptic-like property using open-field test in rats(increase in ambulation at 3 to 20mg/kg on peroral administration; value may range from 8.1 to 13.2; type: functional; conditions: po
Rattus norvegicus [21] = assay: Evaluated for neuroleptic-like property using anti-methamphetamine test in rats on peroral administration; value may range from 20 to 79; type: functional; conditions: po; outline: as §3

Compound | ED50 (Mus musculus [2]) | Delta t (Mus musculus [5]) | ED50 (Rattus norvegicus [6]) | inhibition in vivo at 25 mg/kg (Mus musculus [8]) | LD50 [10] | Ratio [16] | other results
CN1C(=O)CN=C(c2ccccc2)c2cc(Cl)ccc21 [DIAZEPAM] | > 30 mg/kg | -0.1 | > 30 mg/kg | – | – | – | ED50 (Mus musculus [1]): 1.2 mg/kg; ED50 (Mus musculus [3]): 1.6 mg/kg; ED50 (Mus musculus [4]): 4.8 mg/kg
Cl.Cl.c1ccc(N2CCN(CCCOc3ccc4c(c3)CCC4)CC2)cc1 | > 100 mg/kg | -2.3 °C | > 100 mg/kg | 85% | > 1500 mg/kg | – | inhibition in vivo at 25 mg/kg (Mus musculus [7]): 89%; ED50 (Rattus norvegicus [9]): 11.7 mg/kg; Ratio [11]: 2.18
Cc1cc2c(cc1OCCCN1CCN(c3ccccc3)CC1)CCC2.Cl.Cl | – | – | > 100 mg/kg | 83% | > 2000 mg/kg | 5.41 | ED50 (Mus musculus [1]): 16 mg/kg; ED50 (Mus musculus [12]): 56 mg/kg; inhibition in vivo at 25 mg/kg (Mus musculus [13]): 94%; Delta t (Mus musculus [14]): -2.5 °C; ED50 (Rattus norvegicus [15]): 16.6 mg/kg
CN(C)CCCN1c2ccccc2Sc2ccc(Cl)cc21 [CHLORPROMAZINE] | 17 mg/kg | -1.5 | 15 mg/kg | – | – | – | ED50 (Rattus norvegicus [17]): 10.1 mg/kg
Cl.Cl.Fc1cc2c(cc1OCCCN1CCN(c3ccccc3)CC1)CCC2 | > 100 mg/kg | – | > 100 mg/kg | 100% | > 2000 mg/kg | 5 | inhibition in vivo at 25 mg/kg (Mus musculus [13]): 89%; Delta t (Mus musculus [14]): -2.9 °C; ED50 (Rattus norvegicus [18]): 9.3 mg/kg
Cl.Cl.Fc1ccc(N2CCN(CCCOc3ccc4c(c3)CCC4)CC2)cc1 | – | -5 °C | – | 88% | > 2000 mg/kg | 3.73 | inhibition in vivo at 25 mg/kg (Mus musculus [7]): 100%; ED50 (Mus musculus [19]): 50 mg/kg; ED50 (Rattus norvegicus [20]): 10.3 mg/kg; ED50 (Rattus norvegicus [21]): 43 mg/kg
CNC1=Nc2ccc(Cl)cc2C(c2ccccc2)=[N+]([O-])C1 [CHLORDIAZEPOXIDE] | > 30 mg/kg | 0.2 | > 30 mg/kg | – | 700 mg/kg | – | ED50 (Mus musculus [4]): 8 mg/kg
